In ChEMBL document CHEMBL4616673 (J Med Chem, 2020):
Values joined by “and” are separate entries in the source; they are usually repeats but may differ in a detail not shown here. Equal values may be shown once. Active and inactive are the calls of the source. No cut-off for these calls is given here.

Columns and labels:
[1] = Oral bioavailability in Sprague-Dawley rat at 25 mg/kg administered via gavage by LC-MS analysis; format: ADME, organism-based; settings: in vivo
How it was run: (§1)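 Male Sprague-Dawley rats, fasted overnight, jugular vein catheter for serial blood sampling. Single dose of 25 mg/kg by oral gavage or 5 mg/kg by tail-vein injection. Blood drawn at set times and spun at once for plasma, plasma drug by LC-MS. Parameters given as mean, n = 6.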

[2] = Acute toxicity in BALB/c mouse assessed as effect on blood LDLC level at 400 mg/kg, po measured on day 14; format: organism-based; settings: in vivo
How it was run: (§2)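 BALB/c mice, female and male, 6-8 weeks old, given oral doses within 24 h, up to 400 mg/kg (free compound) or 800 mg/kg (nanocrystal formulation). Watched for body weight loss, diarrhea, anorexia, skin ulcer and toxic death. Serum biochemistry panel was run at the end of treatment.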

[3] = Acute toxicity in BALB/c mouse assessed as effect on blood AST level at 400 mg/kg, po measured on day 14; format: organism-based; settings: in vivo; how it was run: as §2
Raji [4] = assay: Cell cycle arrest in human Raji cells assessed as accumulation at S phase at 0.031 uM measured after 24 hrs by propidium iodide/RNase staining based flow cytometry (reference value: 52%); format: functional
Raji [5] = assay: Antiproliferative activity against human Raji cells assessed as inhibition of cell proliferation at 0.02 to 0.156 uM measured after 48 hrs in presence of uridine by MTT assay; format: functional, cell-based
How it was run: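 Raji cells treated with or without 500 μM uridine, viability by MTT. Cells seeded at 2-10 × 10^3 per well, treated 24 h later for 48 h. MTT (5 mg/mL) for 2-4 h, product dissolved overnight in 20% acidified SDS, absorbance at 570 nm. Mean ± SD.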

[6] = Toxicity in NOD-SCID nude mouse xenografted with human Raji cells assessed as effect on body weight at 30 mg/kg/day, po administered 6 days a week for 3 weeks and measured every 3 days; format: organism-based; settings: in vivo
How it was run: (§3)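 Mice, 6-7 weeks old, injected s.c. with 1×10^7 Raji cells in serum-free medium plus basement membrane matrix. At 100–200 mm3 tumours, randomised (n=6). Oral dosing 6 days/week for 3 weeks: 30 mg/kg/d free compound suspended in 5% NMP/95% PEG400, or 40 or 80 mg/kg/d nanocrystal. Body weight and tumour volume measured every 3 days.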

[7] = Acute toxicity in BALB/c mouse assessed as effect on lung at 400 mg/kg, po measured on day 14 by H and E staining based light microscopic analysis; format: organism-based; settings: in vivo
How it was run: (§4)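 Female and male BALB/c mice, 6-8 weeks old, dosed orally within 24 h at up to 400 mg/kg (free compound) or 800 mg/kg (nanocrystal). At the end of treatment, heart, liver, spleen, lung and kidney were sectioned, stained with H&E and imaged by light microscopy.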

[8] = Acute toxicity in BALB/c mouse assessed as effect on blood GLU level at 400 mg/kg, po measured on day 14; format: organism-based; settings: in vivo; how it was run: as §2
MCF7 = assay: Antiproliferative activity against human MCF7 cells assessed as reduction in cell viability measured after 48 hrs by MTT assay; format: functional, cell-based; settings: Homo sapiens, MCF7, 48 h
NAMALVA = assay: Antiproliferative activity against human NAMALWA cells assessed as reduction in cell viability measured after 48 hrs by MTT assay; format: functional, cell-based; settings: Homo sapiens, NAMALVA, 48 h
[9] = Acute toxicity in BALB/c mouse assessed as effect on blood BILT level at 400 mg/kg, po measured on day 14; format: organism-based; settings: in vivo; how it was run: as §2
[10] = Acute toxicity in BALB/c mouse assessed as effect on blood ALP level at 800 mg/kg, po measured on day 14; format: organism-based; settings: in vivo; how it was run: as §2
[11] = Half life in mouse liver microsomes at 1 uM in presence of NADPH by LC-MS analysis; format: ADME, Microsome
How it was run: (§5)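 Compound at 1 μM with 0.5 mg/mL human, rat or mouse liver microsomes and 1 mM NADPH. Stopped with acetonitrile at 0, 5, 15, 30, 45, 60 and 90 min, centrifuged. Supernatant analysed by LC-MS/MS.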

Raji [12] = assay: Induction of apoptosis in human Raji cells assessed as necrotic cells at 0.031 uM measured after 48 hrs by Annexin V-FITC staining based flow cytometry (reference value: 0.21 %); format: functional
[13] = Acute toxicity in BALB/c mouse assessed as effect on liver at 800 mg/kg, po measured on day 14 by H and E staining based light microscopic analysis; format: organism-based; settings: in vivo; how it was run: as §4
[14] = Toxicity in NOD-SCID nude mouse xenografted with human Raji cells assessed as death at 40 to 80 mg/kg/day, po administered 6 days a week for 3 weeks; format: organism-based; settings: in vivo; how it was run: as §3
[15] = Acute toxicity in BALB/c mouse assessed as effect on blood BILT level at 800 mg/kg, po measured on day 14; format: organism-based; settings: in vivo; how it was run: as §2
[16] = Tmax in Sprague-Dawley rat at 25 mg/kg, po administered via gavage by LC-MS analysis; format: ADME, organism-based; settings: in vivo; how it was run: as §1
[17] = Half life in human liver microsomes at 1 uM in presence of NADPH by LC-MS analysis; format: ADME, Microsome; how it was run: as §5
[18] = Acute toxicity in BALB/c mouse assessed as effect on blood CHO1 level at 400 mg/kg, po measured on day 14; format: organism-based; settings: in vivo; how it was run: as §2
Raji [19] = assay: Induction of apoptosis in human Raji cells assessed as late apoptotic cells at 0.031 uM measured after 48 hrs by Annexin V-FITC staining based flow cytometry (reference value: 0.7 %); format: functional
[20] = Acute toxicity in BALB/c mouse assessed as effect on blood ALT level at 800 mg/kg, po measured on day 14; format: organism-based; settings: in vivo; how it was run: as §2
[21] = Acute toxicity in BALB/c mouse assessed as effect on blood CK level at 400 mg/kg, po measured on day 14; format: organism-based; settings: in vivo; how it was run: as §2
[22] = Toxicity in NOD-SCID nude mouse xenografted with human Raji cells assessed as dermatitis at 40 to 80 mg/kg/day, po administered 6 days a week for 3 weeks; format: organism-based; settings: in vivo; how it was run: as §3
Raji [23] = assay: Induction of apoptosis in human Raji cells assessed as live cells at 0.063 uM measured after 48 hrs by Annexin V-FITC staining based flow cytometry (reference value: 98.09 %); format: functional
Raji [24] = assay: Antitumor activity against human Raji cells xenografted in NOD-SCID nude mouse assessed as tumor growth inhibition at 30 mg/kg/day, po administered 6 days a week for 3 weeks relative to control; format: functional; settings: read-out: TGI
How it was run: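 Nude mice given 1 × 10^7 Raji cells s.c. in serum-free medium plus basement membrane matrix. Randomized at 100–200 mm3 tumour volume (n = 6 per group). Oral dosing 6 days/week for 3 weeks. Vehicles: 30 mg/kg/d in 5% NMP/95% PEG400, 10 mg/kg/d in 30% PEG300/70% saline. Volume = ab²/2 every 3 days. TGI from treated vs control volume change, initial to final day.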

[25] = Acute toxicity in BALB/c mouse assessed as effect on blood UA level at 400 mg/kg, po measured on day 14; format: organism-based; settings: in vivo; how it was run: as §2
A549 = assay: Antiproliferative activity against human A549 cells assessed as reduction in cell viability measured after 48 hrs by MTT assay; format: functional, cell-based; settings: Homo sapiens, A549, 48 h

O=C1c2ccccc2C(=O)c2c1nnn2-c1cc(F)c(-c2ccccc2F)c(F)c1
F [1]: 9.66% and 25.16% | Activity [2]: Non-Toxic | Activity [3]: Non-Toxic | Activity (Raji [4]): 76.62% | inhibition (Raji [5]): inactive | Activity [6]: Non-Toxic | Activity [7]: Non-Toxic | Activity [8]: Non-Toxic | IC50 (MCF7): 9.61 µM | IC50 (NAMALVA): 0.99 µM | Activity [9]: Non-Toxic | Activity [10]: Non-Toxic | half-life at 1 µM ([11]; liver microsomes): 37 min | t1/2 ([11]; microsomes, 1 µM): 50 min | Activity (Raji [12]): 0.37% | Activity [13]: Non-Toxic | Activity [14]: Non-Toxic | Activity [15]: Non-Toxic | Tmax [16]: 600 min and 1620 min | half-life at 1 µM ([17]; liver microsomes): 32 min | t1/2 ([17]; microsomes, 1 µM): 63 min | Activity [18]: Non-Toxic | Activity (Raji [19]): 3.4% | Activity [20]: Non-Toxic | Activity [21]: Non-Toxic | Activity [22]: Non-Toxic | Activity (Raji [23]): 92.31% | inhibition in vivo at 30 mg/kg/day (Raji [24]): 42% | Activity [25]: Non-Toxic | IC50 (A549): 1.65 µM
